Results from ChEMBL document CHEMBL3421532, “Synthesis and antiproliferative activity of α-branched α,β-unsaturated ketones in human hematological and solid cancer cell lines” (Eur J Med Chem, 2015).
Active and inactive are the calls of the source. The calls are words filed in the database; no cut-off is given here.

How the values were obtained:
NB-4 [1] = assay: Acceleration of RA-induced granulocytic differentiation in human NB4 cells in presence of all-trans retinoic acid relative to control; format: functional
NB-4 [2] = assay: Antiproliferative activity against human NB4 cells assessed as decrease in cell viability at 1 uM after 96 hrs by trypan blue exclusion test; format: functional, cell-based
How it was run: (§1)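 Log-phase NB4 cells at 0.5 × 10⁶ cells/ml were exposed to test agent alone or combined with 1 µM retinoic acid for 24, 48, 72 and 96 h. At each time point, aliquots were stained with 0.2% trypan blue, and viable and dead cells were counted on a hematocytometer.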

[3] = Cell cycle arrest at G0/G1 phase in human NB4 cells at 1 uM by flow cytometry; format: functional, cell-based; conditions: NB-4
[4] = Antiproliferative activity against human NB4 cells assessed as cell growth inhibition after 48 hrs by XTT assay; format: functional, cell-based; conditions: NB-4, 48 h
How it was run: (§2)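 NB4 grown in RPMI 1640 with 10% FBS and penicillin/streptomycin, A549 and MCF-7 in DMEM, all at 37 °C and 5% CO2. Cells seeded at 1.5∙10⁴ (NB4) or 1.0∙10⁴ (A549, MCF-7) per well. Adherent lines dosed 24 h after plating, NB4 shortly after. Triplicate concentrations from 0.1 to 100, DMSO control at 0.5% v/v. After 48 h exposure, XTT added for 2 h. A450 minus A690 read, GI50 reported with SE.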

A549 [5] = assay: Antiproliferative activity against human A549 cells assessed as cell growth inhibition after 48 hrs by XTT assay; format: functional, cell-based; conditions: A549, 48 h; how it was run: as §2
MCF7 [6] = assay: Antiproliferative activity against human MCF7 cells assessed as cell growth inhibition after 48 hrs by XTT assay; format: functional, cell-based; conditions: MCF7, 48 h; how it was run: as §2
NB-4 [7] = assay: Induction of cell death in human NB4 cells assessed as elevated sub-G1 population at 10 uM after 48 hrs by flow cytometry; format: functional, cell-based
How it was run: (§3)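 Cells seeded in 6-well plates at 1∙10⁶ (NB4) or 0.45∙10⁶ (A549, MCF-7) per well. Treated for 48 h at 10 (NB4, MCF-7), 20 and 30 (A549), or, for NB4, a lower 5; DMSO solvent control. Cell cycle phase distribution and sub-G1 measured by flow cytometry. Mean of two independent experiments.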

[8] = Cell cycle arrest in human NB4 cells assessed as increase in cell population at S phase at 5 uM after 48 hrs by flow cytometry; format: functional, cell-based; conditions: NB-4; how it was run: as §3
MCF7 [9] = assay: Cell cycle arrest in human MCF7 cells assessed as increase in cell population at G2/M phase at 10 uM after 48 hrs by flow cytometry; format: functional, cell-based; how it was run: as §3
MCF7 [10] = assay: Cell cycle arrest in human MCF7 cells assessed as increase in cell population at S phase at 10 uM after 48 hrs by flow cytometry; format: functional, cell-based; how it was run: as §3
MCF7 [11] = assay: Induction of apoptosis in human MCF7 cells at 10 uM after 24 to 48 hrs by annexin V binding assay; format: functional, cell-based
How it was run: (§4)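 Cells seeded in 6-well plates at 1∙10⁶ (NB4) or 0.45∙10⁶ (A549, MCF-7) per well. Treated at 5 (NB4), 20 and 30 (A549) or 10 (MCF-7). Apoptotic cell percentage measured by annexin V binding after 24 and 48 h. Mean of two independent experiments.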

[12] = Induction of apoptosis in human NB4 cells assessed as cell death; format: functional, NB-4
How it was run: (§5)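 NB4 acute promyelocytic leukemia cells were grown in RPMI 1640 + GlutaMAX with 10% FBS and penicillin/streptomycin at 37 °C under 5% CO₂. Cells were seeded in 6-well plates at 1∙10⁶ per well and treated for 24 and 48 h; DMSO served as the solvent control. Apoptotic cells were quantified by annexin V binding. Values are the mean of two independent experiments.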

[13] = Induction of apoptosis in human NB4 cells assessed as cell death at 5 uM after 24 hrs by annexin V binding assay; format: functional, NB-4; how it was run: as §5
[14] = Cell cycle arrest in human NB4 cells assessed as increase in cell population at G2/M phase at 5 uM after 48 hrs by flow cytometry; format: functional, cell-based; conditions: NB-4; how it was run: as §3
[15] = Cell cycle arrest in human NB4 cells assessed as increase in cell population at G0/G1 phase at 5 uM after 48 hrs by flow cytometry; format: functional, cell-based; conditions: NB-4; how it was run: as §3
NB-4 [16] = assay: Induction of apoptosis in human NB4 cells at 5 uM after 24 to 48 hrs by annexin V binding assay; format: functional, cell-based; how it was run: as §4
[17] = Cell cycle arrest in human NB4 cells assessed as accumulation of cells at G0/G1 phase at 1 uM after 24 hrs by flow cytometry in presence of 1 uM all-trans retinoic acid; format: functional, cell-based; conditions: NB-4
NB-4 [18] = assay: Induction of granulocytic differentiation in human NB4 cells at 1 uM after 24 to 96 hrs by NBT assay; format: functional, cell-based
How it was run: (§6)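 NB4 cells were treated with agent, 1 µM retinoic acid, or both, for 24–96 h. Differentiation was scored as reduction of NBT to formazan after PMA stimulation. NBT-positive cells were counted in 5 non-overlapping fields at ×400 and averaged per field. Three independent experiments; mean ± SD.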

NB-4 [19] = assay: Acceleration of RA-induced granulocytic differentiation in human NB4 cells at 1 uM after 24 to 96 hrs by NBT assay in presence of 1 uM all-trans retinoic acid relative to control; format: functional; how it was run: as §6
NB-4 [20] = assay: Induction of granulocytic differentiation in human NB4 cells at 1 uM after 48 hrs by CD11b assay (reference value: 8.5%); format: functional
NB-4 [21] = assay: Acceleration of RA-induced granulocytic differentiation in human NB4 cells at 1 uM after 48 hrs by CD11b assay in presence of 1 uM all-trans retinoic acid (reference value: 79.9%); format: functional
NB-4 [22] = assay: Antiproliferative activity against human NB4 cells assessed as decrease in cell viability at 1uM in presence of 1 uM all-trans retinoic acid after 96 hrs by trypan blue exclusion test; format: functional, cell-based; how it was run: as §1
A549 [23] = assay: Cell cycle arrest in human A549 cells assessed as slight increase in cell accumulation at G2/M phase at 20 uM after 48 hrs by flow cytometry; format: functional, cell-based; how it was run: as §3
A549 [24] = assay: Cell cycle arrest in human A549 cells assessed as slight increase in cell population at S phase at 20 uM after 48 hrs by flow cytometry; format: functional, cell-based; how it was run: as §3
A549 [25] = assay: Cell cycle arrest in human A549 cells assessed as increase in cell population at S phase at 30 uM after 48 hrs by flow cytometry; format: functional, cell-based; how it was run: as §3
A549 [26] = assay: Induction of apoptosis in human A549 cells at 20 to 30 uM after 24 to 48 hrs by annexin V binding assay; format: functional, cell-based; how it was run: as §4

`COc1cc2nc(N3CCCN(C)CC3)nc(NC3CCN(Cc4ccccc4)CC3)c2cc1OC` gave an Activity (NB-4 [1]) of 10%.

For `CC1=C(/C=C/C(C)=C/C=C/C(C)=C/C(=O)O)C(C)(C)CCC1`, the Activity (NB-4 [2]) was “Active” and the Activity [3] was 17.3%.

`CCN(CC)C/C(=C\c1ccc([N+](=O)[O-])cc1)C(=O)c1ccc(OC)cc1` showed an IC50 [4] of 1.2 µM, an IC50 (A549 [5]) of 22 µM and an IC50 (MCF7 [6]) of 4.3 µM. For the same compound, the Activity (NB-4 [7]) was “Active”, the Activity [8] was “Active” and the Activity (MCF7 [9]) was “Active”. The Activity (MCF7 [10]) was “Active” and the Activity (MCF7 [11]) was “Active”.

In the case of `COc1cccc2c1C(=O)c1c(O)c3c(c(O)c1C2=O)C[C@@](O)(C(=O)CO)C[C@@H]3O[C@H]1C[C@H](N)[C@H](O)[C@H](C)O1` [DOXORUBICIN], the Activity [12] is reported as 80%.

In the case of `C=C(C(=O)c1ccc(OC)cc1OC)C(OC(C)=O)c1ccc([N+](=O)[O-])cc1` (stereo not given), the IC50 [4] is reported as 5 µM, the IC50 (A549 [5]) is reported as 43.5 µM and the IC50 (MCF7 [6]) is reported as 10.4 µM. The Activity (NB-4 [7]) was “Active”, the Activity [8] was “Active” and the Activity [13] was >50%.

For `C=C(C/C(=C\c1ccc(OC(=O)c2ccccc2)cc1)C(=O)c1ccc(OC)cc1)C(=O)c1ccc(OC)cc1`, the IC50 [4] was 6.7 µM, the IC50 (A549 [5]) was > 100 µM and the IC50 (MCF7 [6]) was > 100 µM. For the same compound, the Activity (NB-4 [7]) was “Active” and the Activity [14] was “Active”.

`O=C(/C=C/c1cccc(S(=O)(=O)Nc2ccccc2)c1)NO` [BELINOSTAT] gave an Activity [12] of 20% and an Activity (NB-4 [1]) of 13%.

In the case of `COc1ccc(C(=O)/C(=C/c2ccc([N+](=O)[O-])cc2)CC(C)C)cc1`, the IC50 [4] is reported as 0.6 µM, the IC50 (A549 [5]) is reported as > 100 µM and the IC50 (MCF7 [6]) is reported as > 100 µM. The Activity (NB-4 [7]) was “Active”, the Activity [15] was “Active” and the Activity (NB-4 [16]) was “inactive”. The inhibition (NB-4 [2]) was “Active”, the Activity [3] was “inactive” and the Activity [17] was 18.2%. The Activity (NB-4 [18]) was “inactive”, the Activity (NB-4 [19]) was 8% and the Activity (NB-4 [20]) was 9.5%. For the same compound, the Activity (NB-4 [21]) was 87.9% and the Activity (NB-4 [22]) was “Active”.

Compound `C=C(C(=O)c1ccc(OC)cc1)C(OC(C)=O)c1ccc(Cl)cc1Cl` (stereo not given) has an IC50 [4] of 5.4 µM, an IC50 (A549 [5]) of 17.6 µM and an IC50 (MCF7 [6]) of 8.3 µM. The Activity (NB-4 [7]) was “Active”, the Activity [8] was “Active” and the Activity (A549 [23]) was “Active”. The Activity (A549 [24]) was “Active”, the Activity (A549 [25]) was “Active” and the Activity (MCF7 [9]) was “Active”. For the same compound, the Activity (MCF7 [10]) was “Active”, the Activity [13] was >50% and the Activity (A549 [26]) was “Active”.

In the case of `O=[As][As+](=O)[O-]` (stereo not given) [ARSENIC TRIOXIDE], the Activity [12] is reported as 27%.

For `CC(=O)OC/C(=C\c1ccccc1F)C(=O)c1ccccc1`, the IC50 [4] was 5.8 µM, the IC50 (A549 [5]) was 68.7 µM and the IC50 (MCF7 [6]) was 14.6 µM. For the same compound, the Activity (NB-4 [7]) was “Active”, the Activity [8] was “Active” and the Activity [13] was >50%.

In the case of `C=C(C(=O)c1ccc(OC)cc1)C(O)c1ccc([N+](=O)[O-])cc1` (stereo not given), the IC50 [4] is reported as 5.4 µM, the IC50 (A549 [5]) is reported as 23.8 µM and the IC50 (MCF7 [6]) is reported as 11 µM. For the same compound, the Activity (NB-4 [7]) was “Active”, the Activity [14] was “Active” and the Activity (MCF7 [9]) was “Active”. For the same compound, the Activity (MCF7 [10]) was “Active”.
